Measured values taken from PMC6445238 (Drug Design, Development and Therapy, 2019).
Entries after “also recorded” stand apart in the source; their conditions may differ.

Columns and labels:
[1] = SAD study, safety and tolerability; assay type: in vivo, human; settings: for Abdominal discomfort, number of subjects (%) / Cough, number of subjects (%) / Eye swelling, number of subjects (%) / Face injury, number of subjects (%) / Headache, number of subjects (%) / Hot flush, number of subjects (%) / Hyperbilirubinemia, number of subjects (%) / Hypoesthesia, number of subjects (%) / Influenza, number of subjects (%) / Pain in extremity, number of subjects (%) / Proteinuria, number of subjects (%) / Subjects with any TEAEs, number of subjects (%) / Syncope, number of subjects (%): N=6
Summary of the method: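 SAD cohorts were 6 active and 2 placebo healthy males given a single oral dose, with 2 sentinel subjects dosed at least 24 h before the rest. Confinement ran day −1 to day 3, with outpatient visits on days 4 and 7 and follow-up on day 14. Safety covered vital signs, clinical labs, 12-lead ECG, physical exams, and reported or observed AEs, coded with MedDRA 19.1. Counts are subjects with AEs, % of the safety population. Placebo subjects were pooled.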

[2] = test system: dopaminergic neurons treated with MPTP; settings: dose-dependent, ref unpublished data; cited from earlier work
[3] = Multiple ascending dose; assay type: in vivo, human; settings: for CSF KM-819 concentration: day 7, 1 hour postdose
Summary of the method: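 Plasma was sampled on day 1 predose and at 0.25–12 h, on days 2–6 predose, and on day 7 predose and at 0.25–24 h. CSF was taken by lumbar puncture on day 1 predose and on day 7, 1 h after the last dose. Plasma was measured by UPLC-MS/MS with a deuterated internal standard, linear over 2–20,000 ng/mL (LOQ 2 ng/mL). Parameters came from non-compartmental analysis. Accumulation index = day 7 AUCtau and Cmax,ss over day 1 AUC0–24 and Cmax.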

Cc1nn(Cc2ccc(Br)cc2)c(C)c1NC(=O)CSc1ccccc1 [KM-819]
serious adverse events (SAEs) ([1]; SAD): no serious adverse events | bilirubin levels ([1]; SAD, 10 mg and 30 mg cohorts, day 2, normal on day 7): increasing trend of bilirubin levels | Abdominal discomfort, number of subjects (%) ([1]; single 10 mg, young): 0 | Cough, number of subjects (%) ([1]; single 10 mg, young): 0 | Eye swelling, number of subjects (%) ([1]; single 10 mg, young): 0 | Face injury, number of subjects (%) ([1]; single 10 mg, young): 0 | Headache, number of subjects (%) ([1]; single 10 mg, young): 0 | Hot flush, number of subjects (%) ([1]; single 10 mg, young): 0 | Hyperbilirubinemia, number of subjects (%) ([1]; single 10 mg, young): 2 (33.3) | Hypoesthesia, number of subjects (%) ([1]; single 10 mg, young): 0 | Influenza, number of subjects (%) ([1]; single 10 mg, young): 0 | Pain in extremity, number of subjects (%) ([1]; single 10 mg, young): 0 | Proteinuria, number of subjects (%) ([1]; single 10 mg, young): 0 | Subjects with any TEAEs, number of subjects (%) ([1]; single 10 mg, young): 2 (33.3) | Syncope, number of subjects (%) ([1]; single 10 mg, young): 0 | Abdominal discomfort, number of subjects (%) ([1]; single 30 mg, young): 0 | Cough, number of subjects (%) ([1]; single 30 mg, young): 0 | Eye swelling, number of subjects (%) ([1]; single 30 mg, young): 0 | Face injury, number of subjects (%) ([1]; single 30 mg, young): 0 | Headache, number of subjects (%) ([1]; single 30 mg, young): 0 | Hot flush, number of subjects (%) ([1]; single 30 mg, young): 0 | Hyperbilirubinemia, number of subjects (%) ([1]; single 30 mg, young): 0 | Hypoesthesia, number of subjects (%) ([1]; single 30 mg, young): 0 | Influenza, number of subjects (%) ([1]; single 30 mg, young): 0 | Pain in extremity, number of subjects (%) ([1]; single 30 mg, young): 1 (16.7) | Proteinuria, number of subjects (%) ([1]; single 30 mg, young): 0 | Subjects with any TEAEs, number of subjects (%) ([1]; single 30 mg, young): 2 (33.3) | Syncope, number of subjects (%) ([1]; single 30 mg, young): 1 (16.7) | Abdominal discomfort, number of subjects (%) ([1]; single 100 mg, young): 0 | Cough, number of subjects (%) ([1]; single 100 mg, young): 0 | Eye swelling, number of subjects (%) ([1]; single 100 mg, young): 0 | Face injury, number of subjects (%) ([1]; single 100 mg, young): 0 | Headache, number of subjects (%) ([1]; single 100 mg, young): 0 | Hot flush, number of subjects (%) ([1]; single 100 mg, young): 0 | Hyperbilirubinemia, number of subjects (%) ([1]; single 100 mg, young): 1 (16.7) | Hypoesthesia, number of subjects (%) ([1]; single 100 mg, young): 1 (16.7) | Influenza, number of subjects (%) ([1]; single 100 mg, young): 0 | Pain in extremity, number of subjects (%) ([1]; single 100 mg, young): 0 | Proteinuria, number of subjects (%) ([1]; single 100 mg, young): 1 (16.7) | Subjects with any TEAEs, number of subjects (%) ([1]; single 100 mg, young): 2 (33.3) | Syncope, number of subjects (%) ([1]; single 100 mg, young): 0 | Abdominal discomfort, number of subjects (%) ([1]; single 200 mg, elderly): 0 | Cough, number of subjects (%) ([1]; single 200 mg, elderly): 0 | Eye swelling, number of subjects (%) ([1]; single 200 mg, elderly): 0 | Face injury, number of subjects (%) ([1]; single 200 mg, elderly): 1 (16.7) | Headache, number of subjects (%) ([1]; single 200 mg, elderly): 2 (33.3) | Hot flush, number of subjects (%) ([1]; single 200 mg, elderly): 1 (16.7) | Hyperbilirubinemia, number of subjects (%) ([1]; single 200 mg, elderly): 0 | Hypoesthesia, number of subjects (%) ([1]; single 200 mg, elderly): 0 | Influenza, number of subjects (%) ([1]; single 200 mg, elderly): 0 | Pain in extremity, number of subjects (%) ([1]; single 200 mg, elderly): 0 | Proteinuria, number of subjects (%) ([1]; single 200 mg, elderly): 0 | Subjects with any TEAEs, number of subjects (%) ([1]; single 200 mg, elderly): 2 (33.3) | Syncope, number of subjects (%) ([1]; single 200 mg, elderly): 0 | Abdominal discomfort, number of subjects (%) ([1]; single 200 mg, young): 1 (16.7) | Cough, number of subjects (%) ([1]; single 200 mg, young): 0 | Eye swelling, number of subjects (%) ([1]; single 200 mg, young): 0 | Face injury, number of subjects (%) ([1]; single 200 mg, young): 0 | Headache, number of subjects (%) ([1]; single 200 mg, young): 0 | Hot flush, number of subjects (%) ([1]; single 200 mg, young): 0 | Hyperbilirubinemia, number of subjects (%) ([1]; single 200 mg, young): 0 | Hypoesthesia, number of subjects (%) ([1]; single 200 mg, young): 0 | Influenza, number of subjects (%) ([1]; single 200 mg, young): 0 | Pain in extremity, number of subjects (%) ([1]; single 200 mg, young): 0 | Proteinuria, number of subjects (%) ([1]; single 200 mg, young): 0 | Subjects with any TEAEs, number of subjects (%) ([1]; single 200 mg, young): 1 (16.7) | Syncope, number of subjects (%) ([1]; single 200 mg, young): 0 | Abdominal discomfort, number of subjects (%) ([1]; single 400 mg, young): 0 | Cough, number of subjects (%) ([1]; single 400 mg, young): 0 | Eye swelling, number of subjects (%) ([1]; single 400 mg, young): 0 | Face injury, number of subjects (%) ([1]; single 400 mg, young): 0 | Headache, number of subjects (%) ([1]; single 400 mg, young): 0 | Hot flush, number of subjects (%) ([1]; single 400 mg, young): 0 | Hyperbilirubinemia, number of subjects (%) ([1]; single 400 mg, young): 0 | Hypoesthesia, number of subjects (%) ([1]; single 400 mg, young): 0 | Influenza, number of subjects (%) ([1]; single 400 mg, young): 0 | Pain in extremity, number of subjects (%) ([1]; single 400 mg, young): 0 | Proteinuria, number of subjects (%) ([1]; single 400 mg, young): 0 | Subjects with any TEAEs, number of subjects (%) ([1]; single 400 mg, young): 0 | Syncope, number of subjects (%) ([1]; single 400 mg, young): 0 | overall safety and tolerability ([1]; single or multiple doses): generally well tolerated; also recorded: no remarkable or significant safety concerns; also recorded: safe and well tolerated | protection of dopaminergic neurons [2]: protect the dopaminergic neurons | AUC0–24, geometric mean (CV%) ([3]; 30 mg QD, day 1, young): 1,761 (21.3) ng·h/mL | Cmax, geometric mean (CV%) ([3]; 30 mg QD, day 1, young): 512.0 (30.9) ng/mL | Tmax, median (min–max) ([3]; 30 mg QD, day 1, young): 2.00 (1.00–6.00) h | CSF KM-819 concentration ([3]; 30 mg QD): no CSF KM-819 concentrations were measurable | AUCtau, geometric mean (CV%) ([3]; 30 mg QD, day 7, young): 1,572 (24.8) ng·h/mL | Cmax,ss, geometric mean (CV%) ([3]; 30 mg QD, day 7, young): 418.5 (51.7) ng/mL | Tmax,ss, median (min–max) ([3]; 30 mg QD, day 7, young): 2.00 (1.00–6.00) h | AUC0–24, geometric mean (CV%) ([3]; 100 mg QD, day 1, young): 3,735 (38.5) ng·h/mL | Cmax, geometric mean (CV%) ([3]; 100 mg QD, day 1, young): 1,009 (33.0) ng/mL | Tmax, median (min–max) ([3]; 100 mg QD, day 1, young): 2.00 (1.00–4.00) h | mean CSF/Cmax ratio ([3]; 100 mg QD, day 7, CSF 1 hour postdose): 0.067% | AUCtau, geometric mean (CV%) ([3]; 100 mg QD, day 7, young): 3,477 (17.9) ng·h/mL | Cmax,ss, geometric mean (CV%) ([3]; 100 mg QD, day 7, young): 1,012 (39.5) ng/mL | Cmin,ss, geometric mean (CV%) ([3]; 100 mg QD, day 7, young): 9.983 (31.1) ng/mL | Tmax,ss, median (min–max) ([3]; 100 mg QD, day 7, young): 3.00 (1.00–4.00) h | Cmax,ss in elderly relative to young ([3]; 200 mg QD for 7 days, day 7): 191% | plasma exposure (AUCtau) in elderly relative to young ([3]; 200 mg QD for 7 days, day 7): 102% | AUC0–24, geometric mean (CV%) ([3]; 200 mg QD, day 1, elderly): 17,590 (53.3) ng·h/mL | Cmax, geometric mean (CV%) ([3]; 200 mg QD, day 1, elderly): 3,542 (76.4) ng/mL | Tmax, median (min–max) ([3]; 200 mg QD, day 1, elderly): 2.00 (1.00–6.00) h | AUC0–24, geometric mean (CV%) ([3]; 200 mg QD, day 1, young): 6,485 (62.2) ng·h/mL | Cmax, geometric mean (CV%) ([3]; 200 mg QD, day 1, young): 1,465 (77.2) ng/mL | Tmax, median (min–max) ([3]; 200 mg QD, day 1, young): 3.00 (2.00–6.00) h | mean CSF/Cmax ratio ([3]; 200 mg QD, day 7, CSF 1 hour postdose, elderly): 0.032% | mean CSF/Cmax ratio ([3]; 200 mg QD, day 7, CSF 1 hour postdose, young): 0.074% | AUCtau, geometric mean (CV%) ([3]; 200 mg QD, day 7, elderly): 16,250 (34.1) ng·h/mL | Cmax,ss, geometric mean (CV%) ([3]; 200 mg QD, day 7, elderly): 3,231 (52.5) ng/mL | Cmin,ss, geometric mean (CV%) ([3]; 200 mg QD, day 7, elderly): 44.82 (48.3) ng/mL | Tmax,ss, median (min–max) ([3]; 200 mg QD, day 7, elderly): 2.00 (1.00–4.00) h | AUCtau, geometric mean (CV%) ([3]; 200 mg QD, day 7, young): 8,023 (7.7) ng·h/mL | Cmax,ss, geometric mean (CV%) ([3]; 200 mg QD, day 7, young): 1,111 (64.3) ng/mL | Cmin,ss, geometric mean (CV%) ([3]; 200 mg QD, day 7, young): 32.44 (19.4) ng/mL | Tmax,ss, median (min–max) ([3]; 200 mg QD, day 7, young): 4.00 (4.00–4.00) h | AUC0–24, geometric mean (CV%) ([3]; 400 mg QD, day 1, young): 11,260 (37.1) ng·h/mL | Cmax, geometric mean (CV%) ([3]; 400 mg QD, day 1, young): 3,163 (50.7) ng/mL | Tmax, median (min–max) ([3]; 400 mg QD, day 1, young): 2.00 (1.00–6.00) h | mean CSF/Cmax ratio ([3]; 400 mg QD, day 7, CSF 1 hour postdose): 0.049% | AUCtau, geometric mean (CV%) ([3]; 400 mg QD, day 7, young): 19,530 (96.4) ng·h/mL | Cmax,ss, geometric mean (CV%) ([3]; 400 mg QD, day 7, young): 3,172 (37.9) ng/mL | Cmin,ss, geometric mean (CV%) ([3]; 400 mg QD, day 7, young): 75.14 (28.4) ng/mL | Tmax,ss, median (min–max) ([3]; 400 mg QD, day 7, young): 2.00 (0.50–4.00) h | dose proportionality of plasma exposure (AUC) after repeated dosing ([3]; 30–400 mg QD for 7 days, day 7): approximately dose-proportional; also recorded: dose-proportional increase | variability (CV%) of AUCtau and Cmax,ss ([3]; MAD): up to 96% | dose proportionality of AUC and Cmax after a single dose ([3]; MAD, day 1): less than dose-proportional increase | dose proportionality of Cmax after repeated dosing ([3]; MAD, day 7): less than dose-proportional increase | dose proportionality of Cmin after repeated dosing ([3]; MAD, day 7): slightly more than dose-proportional increase | Estimated mean slope, dose proportionality power model, Cmin,ss ([3]; MAD, day 7, N=21): 1.1852 | mean CSF/Cmax ratio ([3]; each cohort): less than 0.1% | time to steady-state (trough) concentrations ([3]; repeated QD dosing, each group): 5 days | CSF KM-819 concentration ([3]; ≥100 mg QD): measurable in more than half of the CSF samples
